# Screening results: PubChem BioAssay, Broad Institute
# Sampled rows, rich in hits. Any-hit rate of the full collection: about 2.8%.
# dFosB act – activators of delta FosB homodimer, primary screen, biochemical, fluorescence polarization, TAMRA-CDK5 oligo, single point; Protein FosB (Mus musculus), P13346; AID 493131, 2011; activation, % at 25 µM; actives 0.99% (n = 340,000); purified delta FosB; percent of positive-control signal above neutral wells;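 active = mean activation above about 17%, with every replicate also reaching it, limit read from the data, passing the limit was not always enough; inconclusive = only one of the two conditions met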
# Target sequence (P13346 whole entry, looked up): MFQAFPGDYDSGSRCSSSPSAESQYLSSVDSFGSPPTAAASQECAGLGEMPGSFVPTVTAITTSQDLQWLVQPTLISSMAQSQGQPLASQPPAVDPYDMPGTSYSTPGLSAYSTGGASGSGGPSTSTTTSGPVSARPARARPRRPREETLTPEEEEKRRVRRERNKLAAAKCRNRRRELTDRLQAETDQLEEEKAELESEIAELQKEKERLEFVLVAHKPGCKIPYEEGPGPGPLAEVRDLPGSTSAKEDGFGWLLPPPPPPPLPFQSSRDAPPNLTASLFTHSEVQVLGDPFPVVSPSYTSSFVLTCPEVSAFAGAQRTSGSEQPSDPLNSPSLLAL
# CAL PDZ FP-1 – CAL PDZ peptide-binding inhibitors, primary screen, biochemical, fluorescence polarization, Cer-tagged CAL PDZ, HTS; Golgi-associated PDZ and coiled-coil motif-containing protein (Homo sapiens), Q9HD26; purified CAL PDZ, TMR-peptide fluorescence polarization, 1 h; inhibition, % at 20 µM; actives 0.02% (n = 330,000);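 active = highest replicate inhibition of at least 40%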;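 note: plate controls were DMSO neutral control wells for no effect and unlabeled competitor peptide control wells for full effect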
#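 Test system: tagged CAL PDZ domain / Buffer or medium: sodium phosphate/NaCl buffer pH 7.4 with TCEP, IgG, Thesit / Reagent: TMR-labelled reporter peptide T*-PRC34 bound in PDZ groove / Compound dosing: single point, 20 µM / Schedule: 1 h incubation at room temperature before polarization reading / Technique: fluorescence polarization (mP) / Benchmarks: unlabelled peptide, DMSO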
# CAL PDZ FP-2 – untagged CAL PDZ binding inhibitors, primary screen, biochemical, fluorescence polarization, HTS | Golgi-associated PDZ and coiled-coil motif-containing protein (Homo sapiens), Q9HD26 | purified CAL PDZ, TMR-peptide fluorescence polarization, 1 h | inhibition, % at 24.9 µM | actives 0.92% (n = 300,000);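 active = mean inhibition of at least 30% with at least half of replicates also reaching 30%; inconclusive = no clear call, values can overlap the other calls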;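 note: 0% = DMSO neutral control and 100% = excess unlabeled competitor peptide PRC23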
# SR-BI DiI inh – inhibitors of SR-BI mediated HDL lipid uptake, primary screen, ldlA[mSR-BI] cells, fluorescence, single point | actives 0.96% (n = 320,000) | ldlA[mSR-BI] CHO cells, DiI-HDL uptake fluorescence, 3 h | inhibition, % at 12.5 µM;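 active = mean replicate inhibition of at least 70% and a set share of replicates each scoring 70 or more; inconclusive = meets just one of the two criteria; inactive = fails both criteria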;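 note: 0% = median of neutral control wells and 100% = median of positive control wells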
# SR-BI uptake up – activators of SR-BI mediated DiI-HDL uptake, primary screen, ldlA[mSR-BI] CHO cells, DiI fluorescence; 3 h; 100 = double the neutral-control signal; activation, % at 12.5 µM; actives 0.096% (n = 320,000); AID 504775, 2011;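 active = mean replicate activation of at least 60% and every replicate at or above 60%; inconclusive = mean or all-replicate condition met, but not both; inactive = mean below 60% and not all replicates reaching 60%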;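 note: 0% = median plate neutral-control signal and 100% = twice that signal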
#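 Test system: SR-BI-overexpressing, LDLR-lacking CHO cells; Medium: Ham's F12 with 0.5% BSA, HEPES 25 mM, pH 7.4; Schedule: 3 h, 37 °C; Technique: bottom-read fluorescence, 550/595 nm.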
# * hit, by the source's call; i = inactive; ? = inconclusive; · = no result given; + = active, no number.
SMILES,dFosB act,CAL PDZ FP-1,CAL PDZ FP-2,SR-BI DiI inh,SR-BI uptake up
Cc1ccc(Nc2nc(NCc3ccco3)c3ccccc3n2)cc1,58*,-1,3,-28,28
CC1(c2ccccc2)NC(=O)N(CC(=O)Nc2ccccc2C(=O)N2CCCCC2)C1=O (centres undefined),1,-1,1,-20,20
O=C(Nc1cccc(-c2cn3c(n2)SCC3)c1)c1ccc2c(c1)OCO2,-1,-3,-5,60,-60
Cc1c(-c2nc(-c3ccncc3)no2)cccc1[N+](=O)[O-],4,-1,69*,-18,18
CCN(CC)CCN1C(=O)/C(=C\c2ccc(Cl)c([N+](=O)[O-])c2)SC1=Nc1ccc(OC)cc1,?,-3,-4,·,·
CCSc1nnc(-c2ccncc2)o1,4,0,-3,-13,13
CSc1ccccc1OCc1cc(C(=O)N2CCN(c3ccccc3)CC2C)no1 (centres undefined),-9,0,69*,40,-40
O=C(Nc1cccc(F)c1)NC1CCN(Cc2ccccc2)CC1,2,-3,-3,-6,6
CCN(CC(=O)NCc1ccc(Cl)cc1)C(=O)CNS(=O)(=O)c1ccc(NC(C)=O)cc1,-2,0,19,3,-3
Cc1ccc2nc(-c3ccc(NC(=O)CSc4nc(N)cc(=O)[nH]4)cc3)sc2c1,?,0,54*,11,-11
Cc1onc(-c2c(F)cccc2Cl)c1C(=O)NC(C)c1ccccc1 (centres undefined),-7,-1,-12,·,·
O=C1COc2cccnc2N1,3,-3,-2,1,-1
C=CC(C)(C)c1c(O)c(CC=C(C)C)c(O)c2c(=O)c3ccc(O)c(O)c3oc12,-10,0,-4,123*,-123
CCc1cccc(NC(=O)C2CCN(S(=O)(=O)c3ccc4c(c3)NC(=O)CO4)CC2)c1,-10,-1,-6,9,-9
COC(=O)C1=C(N)OC2=C(C(=O)CC(C)(C)C2)C1c1cccs1 (centres undefined),-3,0,-1,i,822*
CC(C)NC(=O)C1CCCN(S(=O)(=O)c2ccc(-n3cnnn3)cc2)C1 (centres undefined),1,1,-6,-43,43
Cc1noc(C)c1COc1ccc(C(=O)N2CCN(S(=O)(=O)c3ccc(Cl)cc3)CC2)cc1,-9,-1,39*,4,-4
CCOC(=O)c1c(NC(C)=O)sc2c(OCCN(CC)CC)c(Br)ccc12,-29,-3,·,39,-39
CCOC(=O)C(/C=N/c1cc(C)nn1-c1ccccc1)=C(\C)O,-12,-2,61*,5,-5
CCOc1ccc(C(C)=O)cc1COC(=O)c1ccc2c(c1)NC(=O)CS2,7,-1,-3,80*,-80
COc1cc(OC)cc(C(=O)NC(C(=O)NNC(=O)CN(C)S(=O)(=O)c2ccc(C)cc2)C(C)C)c1 (centres undefined),-8,-1,1,5,-5
COc1ccc(C=NN=C2c3ccccc3-c3ccccc32)cc1OC,-15,-1,-4,79*,-79
Cc1ccc(S(=O)(=O)N2CCN(C(=O)COC(=O)CCOc3ccccc3C)CC2)c(C)c1,-5,-2,-3,-12,12
COc1cc([N+](=O)[O-])cc(/C=N/NC(=O)c2cc(-c3ccccc3)nc3ccccc23)c1O,-16,-1,-9,117*,-117
O=C(N/N=C/c1ccc[nH]1)c1ccc(COc2cccc3cccnc23)cc1,-10,-2,-2,60,-60
SMILES,dFosB act,CAL PDZ FP-1,CAL PDZ FP-2,SR-BI DiI inh,SR-BI uptake up
CCC(C)C(=O)Nc1nc(C)c(-c2csc(Nc3ccccc3OC)n2)s1 (centres undefined),-9,0,-1,78*,-78
Cc1ccc(-c2nnn(CC(=O)NC(=O)NC3CCCCC3)n2)cc1,-4,-3,-3,-22,22
CC(C)Cc1nc2oc3c(Cl)ncnc3c2c2c1CCCC2,0,-2,·,-4,4
CN(Cc1ccccc1)C(=O)c1ccc(NC(=O)Cc2cccc(NC(=O)C3CCCN(C(=O)C4CCCC4)C3)c2)cc1 (centres undefined),-6,0,-1,50,-50
CCCCN1C2=NC(c3ccccc3)CN2c2ccccc21 (centres undefined),3,-1,-1,-2,2
N#CCn1cnc2c(oc3ccccc32)c1=O,1,0,·,-26,26
CC1Cc2ccccc2N1C(=O)CCn1cccn1 (centres undefined),-3,-2,-1,-15,15
COc1ccc(NC(=O)CCCn2c(=O)c3sccc3n(Cc3cccc(C)c3)c2=O)cc1,-7,-1,·,4,-4
CCN(CC)S(=O)(=O)c1cccc(C(=O)NC(C(=O)NNC(=O)c2ccccc2F)C(C)C)c1 (centres undefined),-1,0,2,-12,12
CNC(=O)c1cnc(-c2ccccc2)nc1-c1ccccc1,1,-2,-4,2,-2
CCOC(=O)c1ccc(Nc2nc(=O)c3cccnc3s2)cc1,-7,·,-3,-5,5
Cc1cn([C@@H](CCCCNC(=O)OC(C)(C)C)C(=O)NCCCCCCCCCCC(=O)N2CCN(C(=O)OC(C)(C)C)CC2)nn1,-6,0,-2,52,-52
O=c1cc(CN2CCN(C/C=C/c3ccccc3)CC2)c2cc(O)c(-c3ccccc3)cc2o1,65*,-3,1,26,-26
CCC/C(=N\NC(=O)CNC(=O)c1ccc(Cl)cc1)c1ccccc1,-12,-1,78*,9,-9
CN(C)c1ccc(/C=C/c2ccc3ccccc3n2)cc1,-7,-1,100*,4,-4
Cc1cccc(OCC(=O)N2CCN(c3nnc(-c4ccccc4)c4ccccc34)CC2)c1,-18,-1,-2,80*,-80
CCOc1cc(N(CC)CC)ccc1/C=C(/C#N)c1nc2ccccc2[nH]1,-12,1,43*,109*,-109
O=C(CCC(=O)N1CCOCC1)c1ccc(F)cc1,-1,-6,33*,-292,?
CCSc1nc2cc(OC)c(OC)cc2c(=O)n1CCc1ccccc1,-5,0,·,71*,-71
COCCCNC(=O)CN(c1cccc(Cl)c1)S(C)(=O)=O,0,·,-1,i,527*
COc1cccc(C(=O)COC(=O)c2ccc(NC(C)=O)cc2)c1,-1,-1,53*,11,-11
